The source of these data is publication PMC12752248 (BMC Biotechnology, 2025).

In general, Kd refers to the equilibrium constant for the complex coming apart. Lower therefore signals higher affinity. In general, Km refers to the substrate concentration at which the rate is half of its maximum. The Vmax is the rate approached at saturating substrate. For orientation: kcat means the maximal rate divided by the concentration of active sites. One may read the kcat/Km as the second-order rate constant that governs catalysis at low substrate concentration.

Where two headings read alike, the source gives them in different places. Marks after values point to notes of the source that are not given here.

The target in series [1] is T1, BJ6PAD (Bacillus subtilis, UniProt O07006).
T1 sequence (O07006 with tags, fused parts or gaps A39G/H105Y/L108V/E129D/F132Y/K134N/E136A/V138I/D139N/E142T/V143L/K146E): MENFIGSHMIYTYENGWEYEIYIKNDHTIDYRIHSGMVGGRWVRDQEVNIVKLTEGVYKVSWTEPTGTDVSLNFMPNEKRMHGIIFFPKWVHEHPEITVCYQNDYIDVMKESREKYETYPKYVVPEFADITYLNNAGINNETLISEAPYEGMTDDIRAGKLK
Put plainly: Effects of metal ions and chemical reagents on enzyme activity, BJ6PAD. Conditions: 60 min incubation, no additive = 100%. The format is biochemical, Bacillus subtilis J6. The gist of the method:
(§1)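 His-tagged enzyme was expressed in E. coli BL21(DE3) and Ni-agarose purified. It was incubated 60 min with each metal ion (K⁺, Mg²⁺, Ca²⁺, Fe²⁺, Mn²⁺, Cu²⁺, Zn²⁺), EDTA, SDS or Triton X-100 at final concentrations of 1 or 5 mmol/L. Activity was then assayed in 50 mmol/L citrate-Na₂HPO₄ pH 6.0 at 37 ℃ for 5 min, stopped with methanol, with residual substrate by C18 HPLC at 280 nm. Done in triplicate.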

Series [2] deals with T2, BJ6PAD-N (Bacillus subtilis, UniProt O07006).
T2 sequence (O07006 with tags, fused parts or gaps A39G/H105Y/L108V/E129D/F132Y/K134N/E136A/V138I/D139N/E142T/V143L/K146E): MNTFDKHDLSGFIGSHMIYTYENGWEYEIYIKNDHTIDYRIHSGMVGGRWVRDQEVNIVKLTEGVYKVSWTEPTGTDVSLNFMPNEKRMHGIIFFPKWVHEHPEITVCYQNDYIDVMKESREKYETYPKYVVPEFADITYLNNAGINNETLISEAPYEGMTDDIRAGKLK
The series is described as follows: Effects of metal ions and chemical reagents on enzyme activity, BJ6PAD-N. Conditions: 60 min incubation, no additive = 100%. The format is biochemical, Bacillus subtilis J6. In outline:
as §1

Series [3] deals with BJ6PAD-N. The series is described as follows: Specific enzyme activity towards phenolic acid substrates, BJ6PAD-N. The format is biochemical, Bacillus subtilis J6. As to conditions: BJ6PAD-N vs BJ6PAD. The gist of the method: (§2)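 Both purified His-tagged enzymes were reacted at 37 ℃ in 50 mmol/L citrate-Na₂HPO₄ pH 6.0 for 5 min with three hydroxycinnamic acids at 10 mmol/L or sinapic-type acid at 6 mmol/L. Reactions were stopped with methanol, with an enzyme-free buffer control. Remaining substrate was measured by C18 HPLC at 280 nm. One IU is 1 µmol substrate converted/min; protein was by BCA, giving IU/mg. Done in triplicate.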

For series [4], the target named is T2, BJ6PAD-N. Described as above. As to conditions: 37 ℃, pH 6.0; pCA, FA, CafA 10 mmol/L, SA 6 mmol/L. Type of series: biochemical, Bacillus subtilis J6. The gist of the method:
as §2

The target in series [5] is T1, BJ6PAD. The series is described as follows: Isothermal titration calorimetry of enzyme-substrate interaction, BJ6PAD. Type of series: binding, Bacillus subtilis J6. In outline: (§3)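 Ni-purified His-tagged enzyme, eluted in […] buffer pH 7.9–8.1, was placed in the cell at 0.02 mmol/L. Each of four phenolic acid substrates (0.2 mmol/L in the same buffer) was in the syringe. All solutions were degassed 10 min. Twenty 2 µL injections were given 150 s apart at 37 °C with 350 rpm stirring. Thermodynamic parameters came from an independent-site model fit, in triplicate.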
For orientation: In ITC the heat of successive injections is recorded.

Series [6] concerns the target T1, BJ6PAD. The series is described as follows: Specific enzyme activity towards phenolic acid substrates, BJ6PAD. Type of series: biochemical, Bacillus subtilis J6. Conditions: 37 ℃, pH 6.0; pCA, FA, CafA 10 mmol/L, SA 6 mmol/L. The gist of the method: as §2
The target of series [7] is T2, BJ6PAD-N. Put plainly: Isothermal titration calorimetry of enzyme-substrate interaction, BJ6PAD-N. Type of series: binding, Bacillus subtilis J6. In outline: as §3
The target of series [8] is T1, BJ6PAD. Put plainly: Enzymatic kinetic parameters. The format is biochemical, Bacillus subtilis J6.
In series [9] the target is T2, BJ6PAD-N. Put plainly: Enzymatic kinetic parameters. Type of series: biochemical, Bacillus subtilis J6.
Series [10] relates to BJ6PAD-N. Put plainly: Enzymatic kinetic parameters. The format is biochemical, Bacillus subtilis J6. As to conditions: BJ6PAD-N vs BJ6PAD.
Substrate in series [11]: O=C(O)C=Cc1ccc(O)cc1
Put plainly: Enzymatic kinetic parameters. The format is biochemical, Bacillus subtilis J6. As to conditions: pH 6.0.

In the case of `[K+]` [K^+], the Residual enzyme activity in [1] (1 mmol/L additive) was 104.96 ± 0.24^b %; in series [1] (5 mmol/L additive), 98.61 ± 1.46^b %; in series [2] (1 mmol/L additive), 96.63 ± 2.16^a %; in [2] (5 mmol/L additive) it was 89.61 ± 1.14^a %.

As for `O=C(O)/C=C/c1ccc(O)cc1` [p-coumaric acid], the “Increase of specific enzyme activity of BJ6PAD-N compared with BJ6PAD” value (shortened to “Increase … with BJ6PAD”) in series [3] is reported as 18.65%. For the same molecule, the results for the Specific enzyme activity in [4] and in series [6] were 248.96 ± 1.59^a IU/mg and 209.82 ± 1.41^b IU/mg, respectively. Also, the dissociation constant Kd in [5] is 12.8 µM; in series [7], 16.3 µM. The ΔG in series [5] (ITC, 37 °C) was -6.917 kcal/mol; in [7] (ITC, 37 °C), -6.812 kcal/mol. Moreover, the ΔH in series [5] (ITC, 37 °C) is -14.71 kcal/mol; in series [7] (ITC, 37 °C), -1.45 kcal/mol. The molecule further showed a ΔS in series [7] (ITC, 37 °C) of 0.07 kJ/mol·K.

Regarding `O=C(O)/C=C/c1ccc(O)c(O)c1` [caffeic acid], in [8], the Michaelis constant (Km) was determined as 3.54 ± 1.05 mM, the Vmax is reported as 137.1 ± 8.87^b IU/mg and the turnover number (kcat) is reported as 43.67 ± 3.61^b s^− 1. Moreover, in [9], the Km turned out to be 3.03 ± 0.12 mM, the Vmax is 139.3 ± 5.70^ab IU/mg and the kcat was 46.39 ± 1.55^ab s^− 1. Also, the “Increase … with BJ6PAD” value in [3] is recorded as 9.25%. Further, the Specific enzyme activity in [4] is listed as 100.88 ± 3.71^a IU/mg. This molecule displayed a Kd in series [5] of 4.23 µM. In [5] (ITC, 37 °C), the ΔG was -7.622 kcal/mol and the ΔH is -8.444 kcal/mol. Further, the Specific enzyme activity in series [6] is given as 92.34 ± 0.57^b IU/mg. Also, the Kd in series [7] worked out at 7 µM. In [7] (ITC, 37 °C), this molecule showed a ΔG of -7.292 kcal/mol, a ΔH of -14.9 kcal/mol and a ΔS of -0.10 kJ/mol·K.

Consider `COc1cc(/C=C/C(=O)O)cc(OC)c1O` [sinapic acid], for which, in [8], the Michaelis constant (Km) is 4.19 ± 1.13 mM, the Vmax is on record as 35.02 ± 6.03^a IU/mg and the catalytic constant (kcat) was 11.15 ± 1.57^a s^− 1. Also, in series [10], the “Decrease in Km value of BJ6PAD-N compared with BJ6PAD” value is listed as 70.17% and the “Increase of catalytic efficiency (kcat/Km) of BJ6PAD-N over BJ6PAD” value stood at 1.93 fold. In series [9], the Michaelis constant (Km) was found to be 1.25 ± 0.11 mM, the maximum rate (Vmax) was 29.48 ± 1.23^a IU/mg and the kcat was 9.82 ± 0.33^a s^− 1. For the same molecule, in series [3], the “Increase … with BJ6PAD” value was 34.83%. Moreover, the Specific enzyme activity in [4] was 23.42 ± 0.02^a IU/mg. Also, in series [5] (ITC, 37 °C), binding was put at a Kd of 19.3 µM, the ΔG was -6.678 kcal/mol and the ΔH is -10.25 kcal/mol. Also, in series [6], the Specific enzyme activity is recorded as 17.37 ± 0.64^b IU/mg. In addition, in series [7] (ITC, 37 °C), binding was put at a Kd of 7.02 µM, the ΔG is -7.337 kcal/mol, the ΔH is -0.098 kcal/mol and the ΔS came out at 0.10 kJ/mol·K.

With `COc1cc(/C=C/C(=O)O)ccc1O` [ferulic acid], in series [8], the Km turned out to be 4.62 ± 0.01 mM, the Vmax is on record as 229.73 ± 4.95^b IU/mg and the kcat is listed as 73.17 ± 1.29^b s^− 1. In [9], the Km stood at 8.42 ± 0.19 mM, the maximum rate (Vmax) is recorded as 337.97 ± 7.10^a IU/mg and the kcat is recorded as 112.54 ± 1.93^a s^− 1. In series [3], the “Increase … with BJ6PAD” value turned out to be 18.37%. Also, in [4], the Specific enzyme activity is reported as 178.56 ± 1.58^a IU/mg. In series [5] (ITC, 37 °C), binding was characterised by a dissociation constant (Kd) of 1.25 µM, the ΔG was -8.384 kcal/mol, the ΔH is -5.134 kcal/mol and the ΔS stood at 0.04 kJ/mol·K. Further, the Specific enzyme activity in [6] is recorded as 150.85 ± 2.15^b IU/mg. In series [7] (ITC, 37 °C), this molecule gave a Kd of 59.4 µM, a ΔG of -6.016 kcal/mol, a ΔH of -0.629 kcal/mol and a ΔS of 0.07 kJ/mol·K.

Turning to `CCCCCCCCCCCCOS(=O)(=O)[O-].[Na+]` [SDS, sodium dodecyl sulfate], the results for the Residual enzyme activity in [1] (1 mmol/L additive) and in series [2] (1 mmol/L additive) were 67.75 ± 1.3^a % and 80.5 ± 0.91^b %, respectively.

B1: BJ6PAD (Bacillus subtilis subsp. subtilis str. 168) (protein)
chain: MENFIGSHMIYTYENGWEYEIYIKNDHTIDYRIHSGMVGGRWVRDQEVNIVKLTEGVYKVSWTEPTGTDVSLNFMPNEKRMHGIIFFPKWVHEHPEITVCYQNDYIDVMKESREKYETYPKYVVPEFADITYLNNAGINNETLISEAPYEGMTDDIRAGKLK
As for B1, in [11], the Km is on record as 6.87 ± 0.36^b mmol/L, the Vmax is 335 ± 5.45 µmol/min/mg, the turnover number (kcat) was 107 ± 1.42 s⁻¹ and the kcat/Km is 15600 ± 1070 M⁻¹ s⁻¹.

B2: BJ6PAD-N (Bacillus subtilis subsp. subtilis str. 168) (protein)
chain: MNTFDKHDLSGFIGSHMIYTYENGWEYEIYIKNDHTIDYRIHSGMVGGRWVRDQEVNIVKLTEGVYKVSWTEPTGTDVSLNFMPNEKRMHGIIFFPKWVHEHPEITVCYQNDYIDVMKESREKYETYPKYVVPEFADITYLNNAGINNETLISEAPYEGMTDDIRAGKLK
As to B2, in series [11], the Michaelis constant (Km) is 11.85 ± 0.56^a mmol/L, the maximum rate (Vmax) was determined as 536.4 ± 2.55 µmol/min/mg, the turnover number (kcat) came out at 179 ± 3.41 s⁻¹ and the kcat/Km was 15070 ± 80 M⁻¹ s⁻¹.
